Published values from different studies.
Lines come from different studies, so protocols differ.
Target: Mitogen-activated protein kinase 8 (MAPK8, Homo sapiens, UniProt P45983)

| Compound | read-out | mode | method | tested at | quantity | value |
| --- | --- | --- | --- | --- | --- | --- |
| COc1ccc2c(c1)O[C@H](c1ccc(OC)c(OC)c1)C[C@@H]2NC(=O)C1(c2ccc3c(c2)OC(F)(F)O3)CC1 | cell-free assay | – | competition with immobilised ligand | 1 µM | remaining binding | 96% |
| Nc1ncnc2occ(-c3ccc(NC(=O)Nc4cc(C(F)(F)F)ccc4F)cc3)c12 | cell-free assay | inhibitor | – | 20 µM | remaining signal | 11% |
| CC1=C(C#N)C(c2ccc3c(c2)c(NC(=O)c2ccccc2C)nn3C)C(C#N)=C(C)N1 | cell-free assay | – | competition with immobilised ligand | 1 µM | remaining binding | 88% |
| Cn1c2c(Cl)c(Cl)ccc2c2cn[nH]c(=O)c21 | thermal stability | – | DSF | 10 µM | ΔTm | -0.3 °C |
| O=C(Nc1cnn(-c2csc(C(=O)NC3COC3)c2)c1)Nc1c(F)cccc1Cl | enzyme activity | inhibitor | – | 5 µM | remaining activity | 49.1% |
| CCOCCn1cc(C(=O)Nc2ccc(-n3nc(-c4cccnc4)cc3C(F)(F)F)cn2)ccc1=O | cell-free assay | – | competition with immobilised ligand | 1 µM | remaining binding | 72% |
| N#CC(c1ccnc(NCCc2cccnc2)n1)c1nc2ccccc2s1 (stereo not drawn) | enzyme activity | inhibitor | – | 0.5 µM | remaining activity | 87.6% |
| Nc1nc(NC2CCCCC2)sc1C(=O)c1ccccc1 | enzyme activity | inhibitor | – | 10 µM | remaining activity | 60% |
| COc1cc2ncnc(Nc3ccc(Oc4ccccc4)cc3C)c2cc1OC | enzyme activity | inhibitor | – | 1 µM | inhibition | 1% |
| CCS(=O)(=O)c1cc2cc(C[C@](O)(CC(C)(C)c3ccc(F)cc3C(N)=O)C(F)(F)F)[nH]c2cn1 | cell-free assay | – | competition with immobilised ligand | 1 µM | remaining binding | 100% |
| O=C1NC(=O)c2cc(Nc3ccc(F)cc3)c(Nc3ccc(F)cc3)cc21 | cell-free assay | – | – | 0.5 µM | remaining signal | 91.4% |
| Cc1cc(NC(=O)c2cccc3cc(-c4cccc5[nH]nc(N)c45)ccc23)ccc1F | enzyme activity | inhibitor | – | 0.1 µM | activity vs control | 103% |
| C[C@@H]1CN(c2cc(-c3nn(C)c4ccc(OC5(C)CC5)cc34)ncn2)C[C@H](C)O1 | cell-free assay | – | competition with immobilised ligand | 1 µM | remaining binding | 82% |
| CC(C)(C)c1nc(-c2cccc(NS(=O)(=O)c3c(F)cccc3F)c2F)c(-c2ccnc(N)n2)s1 | enzyme activity | inhibitor | radiometric | 1 µM | remaining activity | 89% |
| CC(=O)C1=C(C)N(c2cccc(C(F)(F)F)c2)C(=O)N[C@@H]1c1ccc(C#N)nc1 | cell-free assay | – | competition with immobilised ligand | 1 µM | remaining binding | 100% |
| CCC1(CC)NC(=O)c2c(c3ccc(Cl)c(Cl)c3n2C)C1C#N (stereo not drawn) | thermal stability | – | DSF | 10 µM | ΔTm | 0.3 °C |
| N#Cc1c(NC(=O)c2cccc3ccccc23)sc2c1CCCC2 | cell-free assay | – | – | 0.5 µM | remaining signal | 87.3% |
| COc1cc(Nc2cnc(C#N)c(O[C@H](C)CN(C)C)n2)ncc1-c1cnn(C)c1 | enzyme activity | inhibitor | radiometric | 1 µM | remaining activity | 104% |

| Compound | read-out | mode | method | tested at | quantity | value |
| --- | --- | --- | --- | --- | --- | --- |
| COc1cc2c(N3CCN(C(=O)Nc4ccc(OC(C)C)cc4)CC3)ncnc2cc1OCCCN1CCCCC1 | cell-free assay | – | – | 0.5 µM | remaining signal | 105% |
| O=C(Nc1cnn(-c2csc(C(=O)NC3COC3)c2)c1)Nc1ccccc1Cl | enzyme activity | inhibitor | – | 5 µM | remaining activity | 57.6% |
| CNCc1ccc(-c2cc(-c3nc(-c4ccc(S(=O)(=O)C(C)C)cc4)cnc3N)on2)cc1 | enzyme activity | inhibitor | – | 0.4 µM | inhibition | 6% |
| Cn1c(=O)n(-c2ccc(C(C)(C)C#N)cc2)c2c3cc(-c4cnc5ccccc5c4)ccc3ncc21 | enzyme activity | inhibitor | – | 10 µM | remaining activity | 105% |
| CC/C(=N\NC(=O)NCc1cccc(O)c1)c1ccc(O)c(C)c1O | enzyme activity | inhibitor | – | 0.1 µM | inhibition | -2.4% |
| COc1cc(-c2cc(-c3ccc(N4CCNCC4)cc3)cnc2C)cc(OC)c1OC | enzyme activity | inhibitor | – | 1 µM | inhibition | 2% |
| Cn1c2c(c3ccc(Cl)c(Cl)c31)C(C#N)C(C)(C)NC2=O (stereo not drawn) | thermal stability | – | DSF | 10 µM | ΔTm | 1.3 °C |
| FC(F)(F)Oc1cccc(-c2cnc3ccc(-c4ccncc4)nn23)c1 | enzyme activity | inhibitor | radiometric | 1 µM | activity vs control | 91% |
| COc1cc(/C=C/C(=O)CC(=O)/C=C/c2ccc(O)c(OC)c2)ccc1O | enzyme activity | inhibitor | – | 1 µM | activity vs control | 99% |
| Cc1ccc(NC(=O)c2ccc(C)c(C(F)(F)F)c2)cc1C#Cc1nn(C2CCC(O)CC2)c2ncnc(N)c12 (stereo not drawn) | cell-free assay | – | – | 10 µM | remaining signal | 35% |
| c1ccc(N2CCN(Cc3nc4ccccc4[nH]3)CC2)nc1 | binding | – | competition with immobilised ligand | 1 µM | remaining binding | 100% |
| Cn1c2c(c3ccc(Cl)c(Cl)c31)C(C#N)C1(CCOCC1)NC2=O (stereo not drawn) | thermal stability | – | DSF | 10 µM | ΔTm | -0.1 °C |
| CN(C)C1CCN(CC#Cc2nn(C3CCCC3)c3nc(NCc4ccccc4)ncc23)C1 (stereo not drawn) | enzyme activity | inhibitor | FRET | 1 µM | inhibition | 5% |
| CC1(C)NC(=O)c2[nH]c3c(Cl)c(Cl)ccc3c2C1C#N (stereo not drawn) | thermal stability | – | DSF | 10 µM | ΔTm | 0.8 °C |
| C=CC(=O)Nc1cc(Nc2nccc(Nc3cc(Cl)c(F)cc3C(C)(C)O)n2)c(OC)cc1N1CC[C@@H](N(C)C)C1 | enzyme activity | inhibitor | – | 1 µM | inhibition | -3% |
| CN1CC(Oc2cnc(C#N)cc2-c2ccn3nc(NC(=O)C4CC4)cc3c2)C1 | enzyme activity | inhibitor | – | 1 µM | inhibition | -4% |
| Cc1cc(NC(=O)c2cccc(S(F)(F)(F)(F)F)c2)cc(-n2ccn3nc(-c4cccnc4)cc23)c1 | cell-free assay | – | competition with immobilised ligand | 1 µM | remaining binding | 55.9% |
| CCCS(=O)(=O)Nc1ccc(F)c(C(=O)c2c[nH]c3ncc(-c4ccc(Cl)cc4)cc23)c1F | enzyme activity | inhibitor | – | 1 µM | inhibition | < 10% |
